Results: ChEMBL document CHEMBL1649147, “Antistaphylococcal activity of dihydrophthalazine antifolates, a family of novel antibacterial drugs” (2009)

Assays:
[1] = system: Staphylococcus epidermidis; assay: Antibacterial activity against methicillin-resistant, Linezolid non-susceptible coagulase-negative Staphylococcus epidermidis 345 after 9 passages by agar dilution method; type: functional
Summary of the method: (§1)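 Daily serial passage for up to 50 days at 35°C for 24 h in 1 ml MHB. […] Each transfer used 10 µl from the tube nearest the MIC (1–2 dilutions below) with the same turbidity as the drug-free control. […] MICs were measured by agar dilution, with changes given as log2 steps.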

[2] = system: Staphylococcus epidermidis; assay: Antibacterial activity against methicillin-resistant, vancomycin-intermediate coagulase-negative Staphylococcus epidermidis 225 after 11 passages by agar dilution method; type: functional; summary of the method: as §1
[3] = system: Staphylococcus aureus; assay: Antibacterial activity against methicillin-resistant Staphylococcus aureus 145 by broth macrodilution method; type: functional
[4] = system: Staphylococcus epidermidis; assay: Antibacterial activity against methicillin-resistant, Linezolid non-susceptible coagulase-negative Staphylococcus epidermidis 345 by agar dilution method; type: functional
[5] = system: Staphylococcus aureus; assay: Antibacterial activity against methicillin-susceptible Staphylococcus aureus 505 by broth macrodilution method; type: functional
[6] = system: Staphylococcus aureus; assay: Antibacterial activity against methicillin-resistant Staphylococcus aureus 145 after 10 passages by agar dilution method; type: functional
[7] = system: Staphylococcus epidermidis; assay: Antibacterial activity against methicillin-resistant, vancomycin-intermediate coagulase-negative Staphylococcus epidermidis 225 by agar dilution method; type: functional
Summary of the method: (§2)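 Agar dilution on Mueller-Hinton agar per CLSI guidelines. S. aureus ATCC 29213 and E. faecalis ATCC 29212 were run with each set, and test MICs were accepted only when the control strains fell within acceptable ranges.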

[8] = system: Staphylococcus epidermidis; assay: Antibacterial activity against methicillin-susceptible coagulase-negative Staphylococcus epidermidis 057 after 9 passages by agar dilution method; type: functional; summary of the method: as §1
[9] = system: Staphylococcus epidermidis; assay: Antibacterial activity against methicillin-resistant coagulase-negative Staphylococcus epidermidis 345 by broth macrodilution method; type: functional
[10] = system: coagulase-negative staphylococci; assay: Antibacterial activity against methicillin-susceptible coagulase-negative staphylococci by agar dilution method
[11] = system: Staphylococcus aureus; assay: Antibacterial activity against Tmp-susceptible coagulase-negative Staphylococcus aureus by agar dilution method; type: functional
Summary of the method: (§3)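 MICs by agar dilution on Mueller-Hinton agar following CLSI guidelines. S. aureus ATCC 29213 and E. faecalis ATCC 29212 were run as quality controls with each set, and test-strain MICs were kept only if control MICs fell within acceptable ranges.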

[12] = system: Staphylococcus aureus; assay: Antibacterial activity against methicillin-resistant Staphylococcus aureus by agar dilution method; type: functional; summary of the method: as §2
[13] = system: Staphylococcus epidermidis; assay: Antibacterial activity against methicillin-susceptible coagulase-negative Staphylococcus epidermidis 057 by broth macrodilution method; type: functional
[14] = system: Staphylococcus aureus; assay: Antibacterial activity against methicillin-susceptible, vancomycin-intermediate Staphylococcus aureus 505 by broth macrodilution method; type: functional
[15] = system: Staphylococcus epidermidis; assay: Antibacterial activity against methicillin-resistant coagulase-negative Staphylococcus epidermidis 225 by broth macrodilution method; type: functional
[16] = system: Staphylococcus aureus; assay: Antibacterial activity against Tmp-resistant Staphylococcus aureus by agar dilution method; type: functional; summary of the method: as §3
[17] = system: coagulase-negative staphylococci; assay: Antibacterial activity against methicillin-resistant coagulase-negative staphylococci by agar dilution method
[18] = system: Staphylococcus aureus; assay: Antibacterial activity against methicillin-susceptible Staphylococcus aureus ATCC 29213 after 9 passages by agar dilution method; type: functional; conditions: ATCC29213; summary of the method: as §1
[19] = system: coagulase-negative staphylococci; assay: Antibacterial activity against Tmp-susceptible coagulase-negative staphylococci by agar dilution method
[20] = system: Staphylococcus aureus; assay: Antibacterial activity against Tmp-susceptible Staphylococcus aureus by agar dilution method; type: functional; summary of the method: as §3
[21] = system: Staphylococcus epidermidis; assay: Antibacterial activity against methicillin-susceptible coagulase-negative Staphylococcus epidermidis 051 after 9 passages by agar dilution method; type: functional; summary of the method: as §1
[22] = system: Staphylococcus aureus; assay: Antibacterial activity against methicillin-resistant Staphylococcus aureus ATCC 43300 after 9 passages by agar dilution method; type: functional; conditions: ATCC43300
Summary of the method: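 Serial passage under drug. Inoculum was ~1 × 10^6 CFU/ml from overnight MHA growth, in 1 ml MHB at 35°C for 24 h. Drug ranged from 4 log2 steps above to 3 log2 steps below the MIC. […] MIC change is given as log2 steps.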

[23] = system: Staphylococcus epidermidis; assay: Antibacterial activity against methicillin-resistant coagulase-negative Staphylococcus epidermidis 197 after 12 passages by agar dilution method; type: functional; summary of the method: as §1
[24] = system: Staphylococcus aureus; assay: Antibacterial activity against methicillin-susceptible Staphylococcus aureus by agar dilution method; type: functional; summary of the method: as §2
[25] = system: Staphylococcus aureus; assay: Antibacterial activity against vancomycin-resistant Staphylococcus aureus VRS1 by broth macrodilution method; type: functional
Summary of the method: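 Michigan VRSA strain, one of 12 staphylococci later used in time-kill studies. MIC was determined by broth macrodilution and reported in μg/ml.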

[26] = system: Staphylococcus aureus; assay: Antibacterial activity against methicillin-susceptible Staphylococcus aureus ATCC 29213 by broth macrodilution method; type: functional; conditions: ATCC29213
[27] = system: Staphylococcus aureus; assay: Antibacterial activity against methicillin-resistant Staphylococcus aureus ATCC 43300 by broth macrodilution method; type: functional; conditions: ATCC43300
[28] = system: coagulase-negative staphylococci; assay: Antibacterial activity against Tmp-resistant coagulase-negative staphylococci by agar dilution method
[29] = system: Staphylococcus epidermidis; assay: Antibacterial activity against methicillin-resistant coagulase-negative Staphylococcus epidermidis 074 by broth macrodilution method; type: functional
[30] = system: Staphylococcus aureus; assay: Antibacterial activity against methicillin-resistant and vancomycin-resistant Staphylococcus aureus VRS1 by agar dilution method; type: functional; summary of the method: as §2
[31] = system: Staphylococcus epidermidis; assay: Antibacterial activity against methicillin-susceptible coagulase-negative Staphylococcus epidermidis 051 by broth macrodilution method; type: functional
[32] = system: Staphylococcus epidermidis; assay: Antibacterial activity against methicillin-resistant coagulase-negative Staphylococcus epidermidis 197 by broth macrodilution method; type: functional
[33] = system: Staphylococcus aureus; assay: Antibacterial activity against methicillin-susceptible, vancomycin-intermediate Staphylococcus aureus 505 after 9 passages by agar dilution method; type: functional; summary of the method: as §1
[34] = system: Staphylococcus aureus; assay: Antibacterial activity against methicillin-resistant Staphylococcus aureus 507 by broth macrodilution method; type: functional
[35] = system: Staphylococcus epidermidis; assay: Antibacterial activity against methicillin-resistant, vancomycin-intermediate coagulase-negative Staphylococcus epidermidis 225 after 50 passages by agar dilution method; type: functional; summary of the method: as §1
[36] = system: Staphylococcus aureus; assay: Antibacterial activity against methicillin-susceptible, vancomycin-intermediate Staphylococcus aureus 505 after 50 passages by agar dilution method; type: functional; summary of the method: as §1

CO[C@H]1/C=C/O[C@@]2(C)Oc3c(C)c(O)c4c(O)c(c(/C=N/N5CCN(C)CC5)c(O)c4c3C2=O)NC(=O)/C(C)=C\C=C\[C@H](C)[C@H](O)[C@@H](C)[C@@H](O)[C@@H](C)[C@H](OC(C)=O)[C@@H]1C [RIFAMPIN]
0.03 µg/mL: MIC [5] | MIC [13] | MIC [15] | MIC [29] | MIC [32]
4 µg/mL: MIC [34]
> 16 µg/mL: MIC90 [16] | MIC90 [28]
2 µg/mL: MIC90 [17]
0.016 µg/mL: MIC [7] | MIC [9] | MIC90 [10] | MIC50 [12] | MIC90 [12] | MIC [14] | MIC90 [19] | MIC50 [20] | MIC90 [20] | MIC90 [24] | MIC [31]
> 32 µg/mL: MIC [30]
≤ 0.004 µg/mL: MIC [10] | MIC [11]
> 128 µg/mL: MIC [1] | MIC [2] | MIC [6] | MIC [8] | MIC [18] | MIC [21] | MIC [22] | MIC [23] | MIC [25] | MIC [33]
0.004 µg/mL: MIC [27]
0.008 µg/mL: MIC [3] | MIC [4] | MIC50 [16] | MIC50 [17] | MIC50 [19] | MIC50 [24] | MIC [26] | MIC50 [28]

CN[C@H](CC(C)C)C(=O)N[C@H]1C(=O)N[C@@H](CC(N)=O)C(=O)N[C@H]2C(=O)N[C@H]3C(=O)N[C@H](C(=O)N[C@H](C(=O)O)c4cc(O)cc(O)c4-c4cc3ccc4O)[C@H](O)c3ccc(c(Cl)c3)Oc3cc2cc(c3O[C@@H]2O[C@H](CO)[C@@H](O)[C@H](O)[C@H]2O[C@H]2C[C@](C)(N)[C@H](O)[C@H](C)O2)Oc2ccc(cc2Cl)[C@H]1O [VANCOMYCIN]
> 32 µg/mL: MIC [30]
4 µg/mL: MIC90 [16]
16 µg/mL: MIC [35]
2 µg/mL: MIC90 [10] | MIC90 [12] | MIC50 [17] | MIC90 [17] | MIC90 [19] | MIC90 [20] | MIC90 [24] | MIC50 [28] | MIC90 [28]
8 µg/mL: MIC [7] | MIC [15] | MIC [36]
1 µg/mL: MIC50 [12] | MIC50 [16] | MIC50 [19] | MIC50 [20] | MIC50 [24]
> 256 µg/mL: MIC [25]
